# Experimental data gathered from unrelated publications.
# Lines come from different studies, so protocols differ.
# Cell line: PANC-1
# Effect on: cell growth or viability
Structure (SMILES),technique,time,measurement,result
Cc1ccc2[nH]c(=O)c3cc(C(=O)NCCCN(C)Cc4ccccc4)sc3c2c1,MTT,24 h,IC50,16.8 µM
COc1ccc(C(=O)O[C@@H]2CN3Cc4c(cc5c(c4OC)OCO5)[C@@]24C=C[C@H](OC)C[C@@H]34)cc1,WST-1,,IC50,> 10 µM
CC(=O)c1ccc(N=Nc2c(C(=O)O)cc(O)c(O)c2O)cc1,MTT,,IC50,12.7 µM
CCN(CC)CCCC(C)Nc1cnc(C(=O)Nc2cc(F)cc3cccnc23)cn1 (centres unmarked),MTT,,IC50,7.2 µM
O=C(O)c1cc(O)c(O)c(O)c1,MTT,,IC50,17.9 µM
COc1c2c(cc3c1OCO3)[C@]13C=C[C@H](OC)C[C@H]1N(C2)C[C@H]3OC(=O)c1cccc(C)c1,WST-1,,IC50,> 10 µM
CC(C)C[C@H](NC(=O)[C@H](Cc1ccccc1)NC(=O)c1cnccn1)B(O)O,ATP luminescence,,IC50,0.01 µM
Cc1ncsc1-c1ccc(CNC(=O)[C@@H]2C[C@@H](O)CN2C(=O)[C@@H](NC(=O)CCCCCCCCCCCC(=O)NCCCCC#Cc2cccc(-c3nn(-c4nc(C(=O)O)cs4)c(CC4CC4)c3Cc3ccc(S(N)(=O)=O)cc3)c2)C(C)(C)C)cc1,CCK-8,72 h,GI50,16.1 µM
COc1cccc2c1C(=O)c1c(O)c3c(c(O)c1C2=O)C[C@@](O)(C(=O)CO)C[C@@H]3O[C@H]1C[C@H](N)[C@H](O)[C@H](C)O1,WST-1,72 h,IC50,0.53 µM
CC(=O)c1ccc(/N=N/c2cc(/C=C/C(=O)O)ccc2O)cc1,MTT,,IC50,> 50 µM
CNc1ncc2cc(-c3ccc(-c4cccc(C)n4)cc3Cl)c(=O)n(C[C@H]3OC[C@H](N)CO3)c2n1,MTT,24 h,IC50,23.2 µM
COc1cccc(C(=O)O[C@@H]2CN3Cc4c(cc5c(c4OC)OCO5)[C@@]24C=C[C@H](OC)C[C@@H]34)c1,WST-1,,IC50,8.7 µM
O=C(O)/C=C/c1ccc(O)c(O)c1,MTT,,IC50,4.1 µM
COc1cc(Nc2nccc(-c3cnn4nc(OC)ccc34)n2)cc(C(F)(F)F)c1,ATP luminescence,,IC50,0.76 µM
